Measurements taken from ChEMBL document CHEMBL3580633, “Benzoxaborole antimalarial agents. Part 4. Discovery of potent 6-(2-(alkoxycarbonyl)pyrazinyl-5-oxy)-1,3-dihydro-1-hydroxy-2,1-benzoxaboroles” (J Med Chem, 2015).
pIC50: −log10 of the molar value.

Tests used:
[1] = test system: Plasmodium berghei; experiment: Antiplasmodial activity against Plasmodium berghei infected in Swiss Webster mouse assessed as mouse survival at 100 mg/kg, po dosed once daily for 4 consecutive days beginning 1 hr after initial infection and measured on day 13 post infection by Giemsa staining method; type: functional
Method in brief: (§1)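 Female Swiss Webster mice (about 20 g) infected ip with 6 × 10^6 P. berghei-infected erythrocytes. Oral gavage once daily for 4 days, starting 1 h after infection. Vehicle PEG300/propylene glycol/water (55/25/20 by weight). Giemsa-smear parasitemia counted daily from day 4. Mice euthanised above 50% parasitemia. Survival followed to day 21, 5 mice per dose, chloroquine 30 mg/kg as reference.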

[2] = test system: Mus musculus; experiment: Tmax in CD1 mouse assessed as 5-(1-hydroxy-1,3-dihydrobenzo[c][1,2]oxaborol-6-yloxy)pyrazine-2-carboxylic acid level at 5 mg/kg, po by HPLC coupled to tandem mass spectrometry; type: ADME, organism-based; conditions: in vivo
Method in brief: (§2)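 The parent ester was given to adult female CD-1 mice at 5 mg/kg, iv or by oral gavage, in PEG 400/dimethylacetamide/water (45/10/45, pH 5.8). Blood was sampled, and the acid formed from the ester in vivo was quantified by HPLC-tandem MS to derive its PK parameters.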

[3] = test system: Mus musculus; experiment: AUC (0 to infinity) in CD1 mouse assessed as 5-(1-hydroxy-1,3-dihydrobenzo[c][1,2]oxaborol-6-yloxy)pyrazine-2-carboxylic acid level at 5 mg/kg, po by HPLC coupled to tandem mass spectrometry; type: ADME, organism-based; design: dose 5 mg/kg, route oral, time infinity; conditions: in vivo; method in brief: as §2
[4] = test system: Mus musculus; experiment: Oral bioavailability in CD1 mouse assessed as 5-(1-hydroxy-1,3-dihydrobenzo[c][1,2]oxaborol-6-yloxy)pyrazine-2-carboxylic acid level at 5 mg/kg by HPLC coupled to tandem mass spectrometry; type: ADME, organism-based; conditions: in vivo; method in brief: as §2
[5] = test system: Mus musculus; experiment: Terminal half life in CD1 mouse assessed as 5-(1-hydroxy-1,3-dihydrobenzo[c][1,2]oxaborol-6-yloxy)pyrazine-2-carboxylic acid level at 5 mg/kg, po by HPLC coupled to tandem mass spectrometry; type: ADME, organism-based; conditions: in vivo; method in brief: as §2
[6] = test system: Plasmodium berghei; experiment: Antiplasmodial activity against Plasmodium berghei infected in Swiss Webster mouse assessed as mouse survival at 33 mg/kg, po dosed once daily for 4 consecutive days beginning 1 hr after initial infection and measured on day 13 post infection by Giemsa staining method; type: functional
Method in brief: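 Female Swiss Webster mice (about 20 g) were infected ip with 6 × 10^6 P. berghei-infected erythrocytes from a donor mouse. They were dosed by oral gavage once daily for 4 days, starting 1 h post-infection, in PEG 300/propylene glycol/water (55/25/20 by weight). Parasitemia was read daily on Giemsa smears from day 4, and mice were euthanized above 50% parasitemia. Percent survival was tracked to 21 days.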

[7] = test system: Mus musculus; experiment: Oral bioavailability in CD1 mouse at 30 mg/kg by HPLC coupled to tandem mass spectrometry; type: ADME, organism-based; conditions: in vivo
Method in brief: (§3)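 Adult female CD-1 mice were dosed 10 mg/kg by iv injection or 30 mg/kg by oral gavage, with the compound in 100% saline. Blood samples were collected and drug content was measured by HPLC-tandem MS.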

[8] = Tmax in CD1 mouse at 30 mg/kg, po by HPLC coupled to tandem mass spectrometry; type: ADME, organism-based; conditions: in vivo; method in brief: as §3
[9] = AUC (0 to infinity) in CD1 mouse at 10 mg/kg, iv by HPLC coupled to tandem mass spectrometry; type: ADME, organism-based; design: dose 10 mg/kg, route intravenous, time infinity; conditions: in vivo; method in brief: as §3
[10] = test system: Plasmodium falciparum; experiment: Antimalarial activity against chloroquine-sensitive Plasmodium falciparum 3D7 cultured in human erythrocytes incubated for 72 hrs by [3H]-hypoxanthine incorporation assay; type: functional, organism-based
[11] = test system: Plasmodium berghei; experiment: Antiplasmodial activity against Plasmodium berghei infected in Swiss Webster mouse assessed as mouse survival at 200 mg/kg, po dosed once daily for 4 consecutive days beginning 1 hr after initial infection and measured on day 7 post infection by Giemsa staining method; type: functional; method in brief: as §1
[12] = Stability in mouse liver microsomes assessed as compound remaining at 1 uM incubated for 1 hr in absence of NADPH by LC/MS/MS method; type: ADME
Method in brief: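 Compound at 1 μM final (from a 1 mg/mL DMSO stock) was incubated with mouse or human liver microsomes (0.5 mg/mL protein) in 100 mM potassium phosphate, pH 7.4, at 37 °C with shaking, with or without 1 mM NADPH. Samples were taken over 0–120 min and tested in duplicate. Reactions were quenched with cold acetonitrile plus internal standard and analyzed by LC/MS/MS.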

`COC(=O)c1cnc(Oc2ccc3c(c2)B(O)OC3)cn1` showed a survival at 100 mg/kg [1] of 60%, a Tmax [2] of 15 min and an AUC [3] of 610 ng·h/mL. For the same compound, the F [4] was 29%, the “beta t1/2” value [5] was 90 min and the survival at 33 mg/kg [6] was 0%.
In the case of `O=C(O)c1cnc(Oc2ccc3c(c2)B(O)OC3)cn1`, the F [7] was 67%, the Tmax [8] was 15 min and the AUC(0-inf) [9] was 4300 ng·h/mL. It also gave a pIC50 [10] of 6.52.
Work on `NC(=O)c1cnc(Oc2ccc3c(c2)B(O)OC3)cn1` yielded a survival at 200 mg/kg [11] of 100% and a Stability [12] of 100%.
